In ChEMBL document CHEMBL1944511, “Bakuchiol derivatives as novel and potent cytotoxic agents: a report” (Eur J Med Chem, 2012):

Legend:
HCT-15 [1] = experiment: Growth inhibition of human HCT15 cells at 5 uM after 48 hrs by sulpharhodamine B assay; assay type: functional; conditions: HCT-15, 48 h, read-out: GI
Summary of the method: (§1)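 This is the SRB protein-stain assay on adherent cells in RPMI-1640/MEM with 10% FCS. Each compound in DMSO (vehicle <0.2%) was applied at a single fixed concentration for 48 h. Cells were fixed with TCA and stained with SRB, and the dye was solubilised in Tris and read at 570/620 nm. Percent growth inhibition is relative to vehicle-treated controls, reported as mean ± SD of three experiments run in triplicate.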

HL-60 [2] = experiment: Induction of apoptosis in human HL60 cells assessed as loss of mitochondrial membrane potential at 20 uM after 24 hrs by rodamine-123 staining-based flow cytometric analysis (reference value: 6%); assay type: functional
PC-3 [3] = experiment: Growth inhibition of human PC3 cells at 30 uM after 48 hrs by sulpharhodamine B assay; assay type: functional; conditions: PC-3, 48 h, read-out: GI
Summary of the method: (§2)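 Cells grown in RPMI-1640/MEM with 10% FCS, penicillin/streptomycin, 37 °C, 5% CO2. Seeded in 96-well plates, allowed to adhere overnight, then exposed 48 h to analogs in DMSO (vehicle <0.2% in controls). TCA-fixed, stained with 0.4% SRB in 1% acetic acid, dye solubilized in 10 mM Tris base, OD 570 nm (ref 620 nm). Mean ± SD of three experiments run in triplicate.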

PC-3 [4] = experiment: Growth inhibition of human PC3 cells at 50 uM after 48 hrs by sulpharhodamine B assay; assay type: functional; conditions: PC-3, 48 h, read-out: GI; summary of the method: as §2
A549 [5] = experiment: Growth inhibition of human A549 cells at 20 uM after 48 hrs by sulpharhodamine B assay; assay type: functional; conditions: A549, 48 h, read-out: GI; summary of the method: as §1
MCF7 [6] = experiment: Cytotoxicity against human MCF7 cells after 48 hrs by sulpharhodamine B assay; assay type: functional, cell-based; conditions: MCF7, 48 h
Summary of the method: (§3)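 Cells were grown in RPMI-1640/MEM with 10% FCS and penicillin/streptomycin at 37 °C under 5% CO2, then seeded and left to adhere overnight. Analogs in DMSO (vehicle <0.2%) were added at several concentrations for 48 h. Cells were fixed with cold 50% TCA, stained with 0.4% SRB in 1% acetic acid, solubilised in 10 mM Tris, and read at OD 570/620 nm. IC50 came from non-linear regression.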

HeLa [7] = experiment: Growth inhibition of human HeLa cells at 50 uM after 48 hrs by sulpharhodamine B assay; assay type: functional; conditions: read-out: GI; summary of the method: as §1
IMR-32 [8] = experiment: Growth inhibition of human IMR32 cells at 50 uM after 48 hrs by sulpharhodamine B assay; assay type: functional; conditions: IMR-32, 48 h, read-out: GI; summary of the method: as §1
HCT-15 [9] = experiment: Growth inhibition of human HCT15 cells at 10 uM after 48 hrs by sulpharhodamine B assay; assay type: functional; conditions: HCT-15, 48 h, read-out: GI; summary of the method: as §1
THP-1 [10] = experiment: Growth inhibition of human THP1 cells at 10 uM after 48 hrs by sulpharhodamine B assay; assay type: functional; conditions: THP-1, 48 h, read-out: GI; summary of the method: as §2
A549 [11] = experiment: Growth inhibition of human A549 cells at 10 uM after 48 hrs by sulpharhodamine B assay; assay type: functional; conditions: A549, 48 h, read-out: GI; summary of the method: as §1
A549 [12] = experiment: Growth inhibition of human A549 cells at 5 uM after 48 hrs by sulpharhodamine B assay; assay type: functional; conditions: A549, 48 h, read-out: GI; summary of the method: as §1
THP-1 [13] = experiment: Growth inhibition of human THP1 cells at 20 uM after 48 hrs by sulpharhodamine B assay; assay type: functional; conditions: THP-1, 48 h, read-out: GI; summary of the method: as §2
HL-60 [14] = experiment: Induction of apoptosis in human HL60 cells assessed as loss of mitochondrial membrane potential after 24 hrs by rodamine-123 staining-based flow cytometric analysis; assay type: functional, cell-based
HEp-2 [15] = experiment: Cytotoxicity against human Hep2 cells after 48 hrs by sulpharhodamine B assay; assay type: functional, cell-based; conditions: HEp-2, 48 h; summary of the method: as §3
HEp-2 [16] = experiment: Growth inhibition of human Hep2 cells at 50 uM after 48 hrs by sulpharhodamine B assay; assay type: functional; conditions: HEp-2, 48 h, read-out: GI; summary of the method: as §1
A549 [17] = experiment: Growth inhibition of human A549 cells at 50 uM after 48 hrs by sulpharhodamine B assay; assay type: functional; conditions: A549, 48 h, read-out: GI; summary of the method: as §1
HL-60 [18] = experiment: Cytotoxicity against human HL60 cells after 48 hrs by MTT assay; assay type: functional, cell-based; conditions: for IC50: HL-60, 48 h
Summary of the method: (§4)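 Exponentially growing HL-60 cells (1.5×10^4 per well) in 96-well plates were exposed to a range of compound concentrations in DMSO, with vehicle-only controls. MTT (2.5 mg/mL stock) was added for 3–4 h at 37 °C, and formazan was dissolved in DMSO and read at OD 570/620 nm. […] Data are mean ± SD of n = 6 wells from two experiments.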

PC-3 [19] = experiment: Growth inhibition of human PC3 cells at 10 uM after 48 hrs by sulpharhodamine B assay; assay type: functional; conditions: PC-3, 48 h, read-out: GI; summary of the method: as §1
OVCAR-5 = experiment: Growth inhibition of human OVCAR5 cells at 30 uM after 48 hrs by sulpharhodamine B assay; assay type: functional; conditions: OVCAR-5, 48 h, read-out: GI; summary of the method: as §1
DU-145 [20] = experiment: Growth inhibition of human DU145 cells at 5 uM after 48 hrs by sulpharhodamine B assay; assay type: functional; conditions: DU-145, 48 h, read-out: GI; summary of the method: as §1
SF-295 = experiment: Cytotoxicity against human SF295 cells after 48 hrs by sulpharhodamine B assay; assay type: functional, cell-based; conditions: SF-295, 48 h; summary of the method: as §3
HL-60 [21] = experiment: Cytotoxicity against human HL60 cells after 48 hrs by sulpharhodamine B assay; assay type: functional, cell-based; conditions: HL-60, 48 h, in the assay text read “MTT assay” for “sulpharhodamine B assay”
MCF7 [22] = experiment: Growth inhibition of human MCF7 cells at 20 uM after 48 hrs by sulpharhodamine B assay; assay type: functional; conditions: MCF7, 48 h, read-out: GI; summary of the method: as §1
DU-145 [23] = experiment: Growth inhibition of human DU145 cells at 20 uM after 48 hrs by sulpharhodamine B assay; assay type: functional; conditions: DU-145, 48 h, read-out: GI; summary of the method: as §1
HEp-2 [24] = experiment: Growth inhibition of human Hep2 cells at 5 uM after 48 hrs by sulpharhodamine B assay; assay type: functional; conditions: HEp-2, 48 h, read-out: GI; summary of the method: as §1
THP-1 [25] = experiment: Growth inhibition of human THP1 cells at 30 uM after 48 hrs by sulpharhodamine B assay; assay type: functional; conditions: THP-1, 48 h, read-out: GI; summary of the method: as §2
HEp-2 [26] = experiment: Growth inhibition of human Hep2 cells at 10 uM after 48 hrs by sulpharhodamine B assay; assay type: functional; conditions: HEp-2, 48 h, read-out: GI; summary of the method: as §1
HL-60 [27] = experiment: Induction of apoptosis in human HL60 cells assessed as loss of mitochondrial membrane potential at 30 uM after 24 hrs by rodamine-123 staining-based flow cytometric analysis; assay type: functional
IMR-32 [28] = experiment: Growth inhibition of human IMR32 cells at 5 uM after 48 hrs by sulpharhodamine B assay; assay type: functional; conditions: IMR-32, 48 h, read-out: GI; summary of the method: as §1
DU-145 [29] = experiment: Cytotoxicity against human DU145 cells after 48 hrs by sulpharhodamine B assay; assay type: functional, cell-based; conditions: DU-145, 48 h; summary of the method: as §3
HL-60 [30] = experiment: Induction of apoptosis in human HL60 cells assessed as increase in […] sub-G0 fraction at 30 uM by propidium iodide staining-based flow cytometric analysis (reference value: 6%); assay type: functional
MCF7 [31] = experiment: Growth inhibition of human MCF7 cells at 30 uM after 48 hrs by sulpharhodamine B assay; assay type: functional; conditions: MCF7, 48 h, read-out: GI; summary of the method: as §1
HL-60 [32] = experiment: Cytotoxicity against human HL60 cells after 24 hrs by MTT assay; assay type: functional, cell-based; conditions: for IC50: HL-60, 24 h; summary of the method: as §4
HeLa [33] = experiment: Growth inhibition of human HeLa cells at 30 uM after 48 hrs by sulpharhodamine B assay; assay type: functional; conditions: read-out: GI; summary of the method: as §1
A549 [34] = experiment: Growth inhibition of human A549 cells at 30 uM after 48 hrs by sulpharhodamine B assay; assay type: functional; conditions: A549, 48 h, read-out: GI; summary of the method: as §1
MCF7 [35] = experiment: Growth inhibition of human MCF7 cells at 5 uM after 48 hrs by sulpharhodamine B assay; assay type: functional; conditions: MCF7, 48 h, read-out: GI; summary of the method: as §1

Row | SMILES | inhibition of growth at 5 µM (HCT-15 [1]) [%] | Activity (HL-60 [2]) [%] | inhibition of growth at 30 µM (PC-3 [3]) [%] | inhibition of growth at 50 µM (PC-3 [4]) [%] | inhibition of growth at 20 µM (A549 [5]) [%] | IC50 (MCF7 [6]) [µM] | inhibition of growth at 50 µM (HeLa [7]) [%] | inhibition of growth at 50 µM (IMR-32 [8]) [%] | inhibition of growth at 10 µM (HCT-15 [9]) [%] | inhibition of growth at 10 µM (THP-1 [10]) [%] | inhibition of growth at 10 µM (A549 [11]) [%] | inhibition of growth at 5 µM (A549 [12]) [%] | inhibition of growth at 20 µM (THP-1 [13]) [%] | Activity (HL-60 [14]) | IC50 (HEp-2 [15]) [µM] | inhibition of growth at 50 µM (HEp-2 [16]) [%] | inhibition of growth at 50 µM (A549 [17]) [%] | Activity (HL-60 [18]) | IC50 (HL-60 [18]) [µM] | inhibition of growth at 10 µM (PC-3 [19]) [%] | also measured
1 | COc1ccc(/C=C/[C@](C)(/C=C/c2ccc(O)cc2)CCC=C(C)C)cc1 | 28 | 51.4 | 50 | 93 | 69 | 23 | 78 | 69 | 50 | 62 | 47 | 24 | 78 | Dose-dependent effect | 14 | 62 | 70 | Dose-dependent effect | 2 | 41 | inhibition of growth at 30 µM (OVCAR-5): 50%; inhibition of growth at 5 µM (DU-145 [20]): 20%; IC50 (SF-295): 22 µM; IC50 (HL-60 [21]): 2 µM; inhibition of growth at 20 µM (MCF7 [22]): 50%; inhibition of growth at 20 µM (DU-145 [23]): 73%; inhibition of growth at 5 µM (HEp-2 [24]): 23%; inhibition of growth at 30 µM (THP-1 [25]): 60%; inhibition of growth at 10 µM (HEp-2 [26]): 46%; Activity (HL-60 [27]): 55.4%; inhibition of growth at 5 µM (IMR-32 [28]): 13%; IC50 (DU-145 [29]): 11 µM; Activity (HL-60 [30]): 66%; inhibition of growth at 30 µM (MCF7 [31]): 52%; Activity (HL-60 [32]): Dose-dependent effect; IC50 (HL-60 [32]): 16 µM; inhibition of growth at 30 µM (HeLa [33]): 56%; inhibition of growth at 30 µM (A549 [34]): 55%; inhibition of growth at 5 µM (MCF7 [35]): 24%
2 | CC1C(C(C)(C)O)CCC1(C)/C=C/c1ccc(O)cc1 (stereo not drawn) | 29 | 49.1 | 62 | 86 | 53 | 22 | 68 | 85 | 55 | 65 | 40 | 32 | 76 | Dose-dependent effect | 19 | 65 | 76 | Dose-dependent effect | 1.8 | 35 | inhibition of growth at 30 µM (OVCAR-5): 55%; inhibition of growth at 5 µM (DU-145 [20]): 32%; IC50 (SF-295): 23 µM; IC50 (HL-60 [21]): 1.8 µM; inhibition of growth at 20 µM (MCF7 [22]): 50%; inhibition of growth at 20 µM (DU-145 [23]): 54%; inhibition of growth at 5 µM (HEp-2 [24]): 17%; inhibition of growth at 30 µM (THP-1 [25]): 68%; inhibition of growth at 10 µM (HEp-2 [26]): 34%; Activity (HL-60 [27]): 54%; inhibition of growth at 5 µM (IMR-32 [28]): 46%; IC50 (DU-145 [29]): 14 µM; Activity (HL-60 [30]): 68%; inhibition of growth at 30 µM (MCF7 [31]): 58%; Activity (HL-60 [32]): Dose-dependent effect; IC50 (HL-60 [32]): 18 µM; inhibition of growth at 30 µM (HeLa [33]): 52%; inhibition of growth at 30 µM (A549 [34]): 61%; inhibition of growth at 5 µM (MCF7 [35]): 27%
